# Residue numbers refer to the chain shown, from its start.
# Biological target: T1, Vrg4 (Saccharomyces cerevisiae, UniProt P40107)
# T1 sequence (P40107 1-337): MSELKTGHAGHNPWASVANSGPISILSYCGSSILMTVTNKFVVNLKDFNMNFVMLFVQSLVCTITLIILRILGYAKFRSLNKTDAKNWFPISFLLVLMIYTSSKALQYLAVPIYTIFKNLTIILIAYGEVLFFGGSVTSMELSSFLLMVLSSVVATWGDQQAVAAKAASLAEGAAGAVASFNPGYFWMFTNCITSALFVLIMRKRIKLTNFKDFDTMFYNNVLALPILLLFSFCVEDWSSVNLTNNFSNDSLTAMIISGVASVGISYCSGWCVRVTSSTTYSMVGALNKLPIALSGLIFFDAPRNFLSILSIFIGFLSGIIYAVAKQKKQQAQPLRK
# Assay: not given
# Assay type: biochemical
# Settings: internal substrate; 0.5 μM 3H-GMP outside
# Summary of the method: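 Yeast Vrg4-GFP-His was galactose-induced, IMAC-purified in DDM, and then in DM reconstituted by dilution into yeast polar lipid vesicles at 80:1 lipid:protein and dialysed. Internal substrate was loaded by six freeze-thaw cycles and 0.4 μm extrusion. 4 μg protein was added to 50 μl of 20 mM Hepes pH 7.5, 50 mM KCl, 2 mM MgSO4 with 0.5 μM 3H-GMP. Samples were filtered, washed with cold water and scintillation-counted. ≥4 repeats, mean ± S.D.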
row,Transport driven by substance inside the liposome,Compound
1,cannot be driven,Nc1nc2c(ncn2[C@@H]2O[C@H](COP(=O)(O)OP(=O)(O)OP(=O)(O)O)[C@@H](O)[C@H]2O)c(=O)[nH]1 [GTP]
2,no significant transport,"Nc1ccn([C@@H]2O[C@H](COP(=O)(O)O)[C@@H](O)[C@H]2O)c(=O)n1 [CMP, cytosine monophosphate]"
3,poor transport,"Nc1ncnc2c1ncn2[C@@H]1O[C@H](COP(=O)(O)O)[C@@H](O)[C@H]1O [AMP, adenine monophosphate]"

# Biological target: GDP-mannose transporter Vrg4 (Saccharomyces cerevisiae) (UniProt P40107)
# Assay: crystal structure
# Settings: not given
row,stoichiometry N,Compound
1,2,GDP-mannose transporter Vrg4 (from UniProt P40107 1-337) (natural protein)

# Biological target: T2, wild type Vrg4 (Saccharomyces cerevisiae, UniProt P40107)
# T2 sequence (P40107 1-337): T1 sequence (P40107 1-337)
# Assay: Competition / IC50 of 3H-GMP uptake into wild type Vrg4 proteoliposomes
# Assay type: biochemical
# Settings: competition assay, n=4
row,Compound,Competition of transport (recognition by the binding site)
1,Nc1nc2c(ncn2[C@@H]2O[C@H](COP(=O)(O)OP(=O)(O)O)[C@@H](O)[C@H]2O)c(=O)[nH]1 [GDP],can also compete
2,"C[C@@H]1O[C@H](OP(=O)(O)OP(=O)(O)OC[C@H]2O[C@@H](n3cnc4c(=O)[nH]c(N)nc43)[C@H](O)[C@@H]2O)[C@@H](O)[C@H](O)[C@@H]1O [GDP-F, GDP-fucose]",can also compete
3,"Nc1nc2c(ncn2[C@@H]2O[C@H](COP(=O)(O)OP(=O)(O)O[C@H]3O[C@H](CO)[C@@H](O)[C@H](O)[C@@H]3O)[C@@H](O)[C@H]2O)c(=O)[nH]1 [GDP-M, GDP-mannose]",most effective competitors of transport

# The remaining lines, values ahead:
row,Competition of transport (recognition by the binding site),Compound
1,very poorly recognised,Nc1nc2c(ncn2[C@@H]2O[C@@H]3COP(=O)(O)O[C@H]3[C@H]2O)c(=O)[nH]1 [cyclic GMP]
2,cannot inhibit,O=P(O)(O)OP(=O)(O)O [Pyrophosphate]
3,very poorly recognised,Nc1nc2c(ncn2[C@@H]2O[C@H](CO)[C@@H](O)[C@H]2O)c(=O)[nH]1 [guanosine]
4,most effective competitors of transport,"Nc1nc2c(ncn2[C@@H]2O[C@H](COP(=O)(O)O)[C@@H](O)[C@H]2O)c(=O)[nH]1 [GMP, guanine monophosphate]"
5,can also compete,"Nc1nc2c(ncn2[C@@H]2O[C@H](COP(=O)(O)OP(=O)(O)O[C@H]3O[C@H](CO)[C@@H](O)[C@H](O)[C@H]3O)[C@@H](O)[C@H]2O)c(=O)[nH]1 [GTP-G, GDP-glucose]"

# Biological target: T3, Vrg4 Tyr114Phe (Y114F) (Saccharomyces cerevisiae, UniProt P40107, Y114F)
# T3 sequence (P40107 1-337 Y114F): T1 sequence (P40107 1-337) with Y114F
# Assay: IC50 curves, Vrg4 Tyr114Phe variant proteoliposomes
# Assay type: biochemical
# Settings: Tyr114Phe versus wild type
# Summary of the method: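 Wild-type or mutant Vrg4 was purified in DM and reconstituted at 80:1 lipid:protein into yeast polar lipid proteoliposomes. Reconstituted protein was matched by SDS-PAGE densitometry. Liposomes were substrate-loaded by freeze-thaw and extrusion. Uptake was started by adding 4 μg protein equivalent to 50 μl buffer (20 mM Hepes pH 7.5, 50 mM KCl, 2 mM MgSO4) with 0.5 μM 3H-GMP, then filtered and counted. IC50 from curves, mean of three independent experiments, s.d.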
row,Affinity relative to wild type,Compound
1,reduced the affinity,"Nc1nc2c(ncn2[C@@H]2O[C@H](COP(=O)(O)OP(=O)(O)O[C@H]3O[C@H](CO)[C@@H](O)[C@H](O)[C@@H]3O)[C@@H](O)[C@H]2O)c(=O)[nH]1 [GDP-M, GDP-mannose]"
2,reduced the affinity,"Nc1nc2c(ncn2[C@@H]2O[C@H](COP(=O)(O)O)[C@@H](O)[C@H]2O)c(=O)[nH]1 [GMP, guanine monophosphate]"
